Measurements: ChEMBL document CHEMBL3745659, “Synthesis and Characterization of 4,11-Diaminoanthra[2,3-b]furan-5,10-diones: Tumor Cell Apoptosis through tNOX-Modulated NAD(+)/NADH Ratio and SIRT1” (J Med Chem, 2015)
Active and inactive are the calls of the source. The calls are words filed in the database; no cut-off is given here.

How the values were obtained:
[1] = system: Calf thymus DNA; test: Binding affinity to calf thymus double stranded DNA by spectrophotometric titration method; format: nucleic-acid assay; conditions: Bos taurus
Method in brief: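 Absorption spectra of compound recorded while double-stranded DNA concentration was increased (spectrophotometric titration); extinction at absorption maxima 540 and 585 nm and band shift followed.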

[2] = target: T1, Ecto-NOX disulfide-thiol exchanger 2 (Homo sapiens) (UniProt Q16206); test: Inhibition of tNOX in human AGS cells assessed as decrease in intracellular NAD+/NADH ratio in human AGS cells at 5 uM incubated for 5 mins
T1 sequence (whole entry): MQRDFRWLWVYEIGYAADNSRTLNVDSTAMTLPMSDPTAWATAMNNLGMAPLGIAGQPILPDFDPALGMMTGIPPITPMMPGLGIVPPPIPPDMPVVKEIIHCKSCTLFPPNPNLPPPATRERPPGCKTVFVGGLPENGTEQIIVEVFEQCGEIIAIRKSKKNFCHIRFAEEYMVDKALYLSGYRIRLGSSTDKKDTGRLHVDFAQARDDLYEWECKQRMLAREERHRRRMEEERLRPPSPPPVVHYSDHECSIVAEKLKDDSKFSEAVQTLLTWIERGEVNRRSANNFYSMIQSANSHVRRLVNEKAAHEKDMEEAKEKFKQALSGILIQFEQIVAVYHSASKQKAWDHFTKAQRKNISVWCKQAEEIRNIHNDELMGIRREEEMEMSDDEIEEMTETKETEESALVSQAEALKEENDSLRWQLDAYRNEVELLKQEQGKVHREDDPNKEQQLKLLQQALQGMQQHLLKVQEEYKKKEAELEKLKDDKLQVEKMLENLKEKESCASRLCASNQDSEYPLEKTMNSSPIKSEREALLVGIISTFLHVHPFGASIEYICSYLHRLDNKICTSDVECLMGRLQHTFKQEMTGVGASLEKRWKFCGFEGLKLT

[3] = system: AGS; test: Induction of apoptosis in human AGS cells assessed as early apoptotic cells at 0.05 uM after 24 hrs by annexin V-FITC staining-based flow cytometric analysis (Rvb=7.2%); format: functional
Method in brief: (§1)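 AGS cells exposed to compound for 24 h; Annexin V-FITC staining and flow cytometry used to give percentage of apoptotic cells; mean ± S.E. from at least three independent experiments.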

[4] = system: AGS; test: […] in human AGS cells assessed as upregulation of E-Cad after 24 hrs by Western blot analysis; format: functional, cell-based
[5] = system: Calf thymus DNA; test: Binding affinity to calf thymus double stranded DNA assessed as number of base pairs covered by one molecule of compound by spectrophotometric titration method; format: nucleic-acid assay; conditions: Bos taurus
[6] = system: AGS; test: Induction of apoptosis in human AGS cells assessed as necrotic cells at 0.05 uM after 24 hrs by annexin V-FITC staining-based flow cytometric analysis (Rvb=0.9%); format: functional; method in brief: as §1
[7] = target: T2, NAD-dependent protein deacetylase sirtuin-1 (Homo sapiens, UniProt Q96EB6); test: Inhibition of human recombinant SIRT1 deacetylase activity using Arg-His-Lys-Lys(epsilon-acetyl)-AMC as substrate incubated for 45 mins by fluorescence analysis
T2 sequence (Q96EB6 whole entry): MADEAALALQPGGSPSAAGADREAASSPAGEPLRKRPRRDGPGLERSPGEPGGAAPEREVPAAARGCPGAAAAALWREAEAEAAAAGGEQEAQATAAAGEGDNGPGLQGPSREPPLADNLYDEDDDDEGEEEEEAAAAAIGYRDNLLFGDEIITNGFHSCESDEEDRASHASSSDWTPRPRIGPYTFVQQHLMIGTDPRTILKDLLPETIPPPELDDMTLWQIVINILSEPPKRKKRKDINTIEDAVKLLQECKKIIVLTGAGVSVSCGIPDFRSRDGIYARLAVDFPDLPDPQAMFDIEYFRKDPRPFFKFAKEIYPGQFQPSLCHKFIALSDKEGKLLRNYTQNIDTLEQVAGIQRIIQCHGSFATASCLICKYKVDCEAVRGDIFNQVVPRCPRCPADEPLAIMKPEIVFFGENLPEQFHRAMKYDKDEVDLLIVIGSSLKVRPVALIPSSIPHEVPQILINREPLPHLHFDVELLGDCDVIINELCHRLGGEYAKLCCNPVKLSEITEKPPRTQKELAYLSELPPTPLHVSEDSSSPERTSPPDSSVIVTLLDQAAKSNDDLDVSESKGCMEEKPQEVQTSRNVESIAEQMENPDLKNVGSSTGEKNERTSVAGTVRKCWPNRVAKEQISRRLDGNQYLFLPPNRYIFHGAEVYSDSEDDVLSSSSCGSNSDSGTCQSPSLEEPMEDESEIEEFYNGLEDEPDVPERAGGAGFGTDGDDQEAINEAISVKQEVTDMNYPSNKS

[8] = system: AGS; test: Induction of apoptosis in human AGS cells after 24 hrs by annexin V-FITC staining-based flow cytometric analysis; format: functional, cell-based; method in brief: as §1
[9] = system: AGS; test: Induction of apoptosis in human AGS cells assessed as change in mitochondrial transmembrane potential incubated for 1.5 hrs by DiOC6(3) dye-based flow cytometric analysis; format: functional, cell-based
[10] = target: T3, DNA topoisomerase 1 (Homo sapiens) (UniProt P11387); test: Inhibition of Top1 (unknown origin)-mediated relaxation of pBR322 DNA at 0.5 uM incubated for 30 mins by ethidium bromide staining-based gel electrophoresis assay
T3 sequence (whole entry): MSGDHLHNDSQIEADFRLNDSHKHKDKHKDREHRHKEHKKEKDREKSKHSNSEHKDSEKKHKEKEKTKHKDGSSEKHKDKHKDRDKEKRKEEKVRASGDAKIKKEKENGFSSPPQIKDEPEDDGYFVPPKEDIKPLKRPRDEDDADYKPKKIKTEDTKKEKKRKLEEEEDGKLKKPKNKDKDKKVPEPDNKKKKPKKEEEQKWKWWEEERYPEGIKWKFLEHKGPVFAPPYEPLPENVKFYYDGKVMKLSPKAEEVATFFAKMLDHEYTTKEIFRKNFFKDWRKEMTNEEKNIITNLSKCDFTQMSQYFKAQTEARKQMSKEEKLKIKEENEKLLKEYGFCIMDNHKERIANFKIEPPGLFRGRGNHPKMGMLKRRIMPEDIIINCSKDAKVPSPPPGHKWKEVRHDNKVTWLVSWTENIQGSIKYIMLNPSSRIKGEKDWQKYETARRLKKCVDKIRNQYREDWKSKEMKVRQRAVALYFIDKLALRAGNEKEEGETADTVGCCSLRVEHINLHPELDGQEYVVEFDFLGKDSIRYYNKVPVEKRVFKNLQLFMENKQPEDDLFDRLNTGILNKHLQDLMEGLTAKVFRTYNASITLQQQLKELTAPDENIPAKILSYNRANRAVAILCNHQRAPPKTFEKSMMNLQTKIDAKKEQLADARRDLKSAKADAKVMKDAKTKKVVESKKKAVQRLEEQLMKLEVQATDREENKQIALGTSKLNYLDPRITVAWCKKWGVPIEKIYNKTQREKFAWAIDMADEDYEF
Method in brief: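 Supercoiled pBR322 plasmid treated with Top1 without drug or with compound at 0.5, 2.5 or 10 µM; camptothecin as reference; relaxation assessed by gel electrophoresis.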

[11] = system: AGS; test: Downregulation of SIRT1 protein level in human AGS cells at 1 and 5 uM after 24 after 24 hrs by Western blot analysis; format: functional, cell-based

Ka [1]: 2.5 ×10⁶ /M | inhibition [2]: Active | Activity [5]: 3 | IC50 [7]: 3.93 µM | inhibition [10]: Active
Structure (SMILES): CNCCNc1c2c(c(NCCNC)c3occc13)C(=O)c1ccccc1C2=O
Activity [3]: 13% | Activity [4]: Active | Activity [6]: 7.5% | Activity [8]: Dose-dependent effect | Activity [9]: Active | Activity [11]: Active
